Values after ≈ are worked out from the molar mass of the structure shown.
Experiments:
[1] = Kinetic solubility of the compound in water after 30 mins by nephelometric analysis; assay type: physicochemical; details: read-out: Kinetic_solubility
Method in brief: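 DMSO stock diluted into water to 1% final DMSO and left at ambient temperature for 30 min. Solubility range read by nephelometry.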

[2] = Plasma concentration in FVB mouse at 30 mg/kg, administered through oral gavage as single dose measured after 48 hrs post dose by LC-MS analysis; assay type: ADME, organism-based
Method in brief: (§1)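 Non-infected mice given one oral gavage dose of 30 mg/kg as an aqueous suspension. Terminal cardiac blood taken under isoflurane, centrifuged at 4 °C, plasma stored at -20 °C. Plasma proteins precipitated with acetonitrile (2:1 or 3:1), supernatant run by LC/MS with diazepam internal standard against a blank mouse plasma calibration curve. PK parameters calculated noncompartmentally.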

[3] = Cmax in FVB mouse at 30 mg/kg, administered through oral gavage as single dose by LC-MS analysis; assay type: ADME, organism-based; design: dose 30 mg/kg, route oral; details: in vivo; method in brief: as §1
[4] = AUC (0 to infinity) in FVB mouse at 30 mg/kg, administered through oral gavage as single dose by LC-MS analysis; assay type: ADME, organism-based; design: dose 30 mg/kg, time infinity, route oral; details: in vivo; method in brief: as §1
[5] = Plasma concentration in rat at 300 mg/kg, po administered every third day for 5 doses measured after 2 weeks; assay type: ADME, organism-based
Method in brief: (§2)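 Male rats dosed by oral gavage at 100 or 300 mg/kg every third day for 5 doses, in the same vehicle as the mouse efficacy and exposure studies; vehicle controls included. Endpoints: general condition, body weight, clinical biochemistry, histopathology, mortality and plasma concentrations.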

[6] = system: Rattus norvegicus; assay: Drug accumulation in rat at 100 to 300 mg/kg, po administered every third day for 5 doses measured after 2 weeks relative to control; assay type: ADME, organism-based; details: in vivo, 336 h
Method in brief: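 Male rats were given oral gavage doses of 100 or 300 mg/kg every third day for five doses, alongside a vehicle group. The vehicle was the same formulation used for the mouse efficacy studies. Plasma concentrations were followed over the dosing period to assess accumulation, together with general condition, body weight, biochemistry and histopathology.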

[7] = Plasma concentration in rat at 100 mg/kg, po administered every third day for 5 doses measured after 2 weeks; assay type: ADME, organism-based; method in brief: as §2

c1cc([C@H]2CC[C@]3(CC2)OOC2(O3)C3CC4CC(C3)CC2C4)ccc1OCCN1CCCCC1 (stereo partly drawn)
solubility kinetic at 0.5 h [1]: 6.3 to 12.5 µg/mL (≈ 13.5 to 26.7 µM)

CC(C)(CN)Oc1ccc([C@H]2CC[C@]3(CC2)OOC2(O3)C3CC4CC(C3)CC2C4)cc1 (stereo partly drawn)
concentration at 48 h [2]: 7.97 nM
Cmax [3]: 529 nM
AUC(0-inf) [4]: 11.3 µM·h
solubility kinetic at 0.5 h [1]: > 100 µg/mL

c1ccc([C@H]2CC[C@]3(CC2)OOC2(O3)C3CC4CC(C3)CC2C4)c(OCCN2CCOCC2)c1 (stereo partly drawn)
solubility kinetic at 0.5 h [1]: 3.1 to 6.3 µg/mL (≈ 6.6 to 13.4 µM)

NCCCCOc1ccc([C@H]2CC[C@]3(CC2)OOC2(O3)C3CC4CC(C3)CC2C4)cc1 (stereo partly drawn)
concentration at 48 h [2]: 23.4 nM
Cmax [3]: 370 nM
AUC(0-inf) [4]: 11 µM·h
solubility kinetic at 0.5 h [1]: 50 to 100 µg/mL (≈ 117 to 234 µM)

c1cc([C@H]2CC[C@]3(CC2)OOC2(O3)C3CC4CC(C3)CC2C4)ccc1OC1CCNCC1 (stereo partly drawn)
concentration at 48 h [2]: 49.4 nM
Cmax [3]: 810 nM
AUC(0-inf) [4]: 16.4 µM·h
solubility kinetic at 0.5 h [1]: > 100 µg/mL

c1cc([C@H]2CC[C@]3(CC2)OOC2(O3)C3CC4CC(C3)CC2C4)ccc1OCCCN1CCOCC1 (stereo partly drawn)
solubility kinetic at 0.5 h [1]: 1.6 to 3.1 µg/mL (≈ 3.31 to 6.41 µM)

CC(C)(O)CN1CCC(Oc2ccc([C@H]3CC[C@]4(CC3)OOC3(O4)C4CC5CC(C4)CC3C5)cc2)CC1 (stereo partly drawn)
concentration at 48 h [2]: 22.7 nM
Cmax [3]: 1810 nM
AUC(0-inf) [4]: 27.7 µM·h
concentration at 336 h [5]: 1000 to 2000 ng/mL
solubility kinetic at 0.5 h [1]: 1.6 to 3.1 µg/mL (≈ 3.13 to 6.06 µM)

[O-][S+]1CCN(CCCOc2ccc([C@H]3CC[C@]4(CC3)OOC3(O4)C4CC5CC(C4)CC3C5)cc2)CC1 (stereo partly drawn)
concentration at 336 h [5]: 1000 to 2000 ng/mL
solubility kinetic at 0.5 h [1]: < 1.6 µg/mL

c1cc([C@H]2CC[C@]3(CC2)OOC2(O3)C3CC4CC(C3)CC2C4)ccc1OCCN1CC2(COC2)C1 (stereo partly drawn)
solubility kinetic at 0.5 h [1]: 50 to 100 µg/mL (≈ 104 to 208 µM)

N[C@H]1CC[C@@H](Oc2ccc([C@H]3CC[C@]4(CC3)OOC3(O4)C4CC5CC(C4)CC3C5)cc2)CC1 (stereo partly drawn)
concentration at 48 h [2]: 145 nM
Cmax [3]: 1170 nM
AUC(0-inf) [4]: 29.5 µM·h
solubility kinetic at 0.5 h [1]: 25 to 50 µg/mL (≈ 55.1 to 110 µM)
fold change (FC) [6]: 1 to 4

FC1(F)C2CC3CC1CC(C2)C31OO[C@]2(CC[C@@H](c3ccc(OCCN4CCOCC4)cc3)CC2)O1 (stereo partly drawn)
solubility kinetic at 0.5 h [1]: 1.6 to 3.1 µg/mL (≈ 3.16 to 6.13 µM)

c1cc([C@H]2CC[C@]3(CC2)OO[C@]2(O3)C3CC4CC(C3)CC2C4)ccc1OCCN1CCOCC1 [ARTEFENOMEL]
concentration at 48 h [2]: 132 nM
Cmax [3]: 3800 nM
concentration at 336 h [7]: 4600 ng/mL
AUC(0-inf) [4]: 38.7 µM·h
concentration at 336 h [5]: 6300 ng/mL
solubility kinetic at 0.5 h [1]: < 1.6 µg/mL

O[C@H]1CC[C@H](NCCCOc2ccc([C@H]3CC[C@]4(CC3)OOC3(O4)C4CC5CC(C4)CC3C5)cc2)CC1 (stereo partly drawn)
concentration at 48 h [2]: 26.5 nM
Cmax [3]: 721 nM
AUC(0-inf) [4]: 12.8 µM·h
solubility kinetic at 0.5 h [1]: > 100 µg/mL

c1cc([C@H]2CC[C@]3(CC2)OOC2(O3)C3CC4CC(C3)CC2C4)ccc1OCCOC1CCNCC1 (stereo partly drawn)
concentration at 48 h [2]: 97.6 nM
Cmax [3]: 633 nM
AUC(0-inf) [4]: 19 µM·h
solubility kinetic at 0.5 h [1]: 50 to 100 µg/mL (≈ 103 to 207 µM)

CS(=O)(=O)N1CCN(CCCOc2ccc([C@H]3CC[C@]4(CC3)OOC3(O4)C4CC5CC(C4)CC3C5)cc2)CC1 (stereo partly drawn)
solubility kinetic at 0.5 h [1]: < 1.6 µg/mL

CC(C)(N)CCOc1ccc([C@H]2CC[C@]3(CC2)OOC2(O3)C3CC4CC(C3)CC2C4)cc1 (stereo partly drawn)
concentration at 48 h [2]: 89.2 nM
Cmax [3]: 1050 nM
AUC(0-inf) [4]: 27.8 µM·h
solubility kinetic at 0.5 h [1]: 50 to 100 µg/mL (≈ 113 to 226 µM)
fold change (FC) [6]: 1 to 4

c1cc([C@H]2CC[C@]3(CC2)OOC2(O3)C3CC4CC(C3)CC2C4)ccc1OCCN1CCCOCC1 (stereo partly drawn)
concentration at 48 h [2]: 13.2 nM
Cmax [3]: 2610 nM
AUC(0-inf) [4]: 16.8 µM·h
solubility kinetic at 0.5 h [1]: 3.1 to 6.3 µg/mL (≈ 6.41 to 13 µM)

CC(C)(N)CNC(=O)C[C@H]1CC[C@]2(CC1)OOC1(O2)C2CC3CC(C2)CC1C3 (stereo partly drawn)
concentration at 48 h [2]: < 1 nM
Cmax [3]: 776 nM
AUC(0-inf) [4]: 2.61 µM·h
solubility kinetic at 0.5 h [1]: > 100 µg/mL

c1cc([C@H]2CC[C@]3(CC2)OOC2(O3)C3CC4CC(C3)CC2C4)ccc1CN1CCOCC1 (stereo partly drawn)
solubility kinetic at 0.5 h [1]: 1.6 to 3.1 µg/mL (≈ 3.64 to 7.05 µM)

NCCOc1ccc([C@H]2CC[C@]3(CC2)OOC2(O3)C3CC4CC(C3)CC2C4)cc1 (stereo partly drawn)
concentration at 48 h [2]: 4.73 nM
Cmax [3]: 287 nM
AUC(0-inf) [4]: 3.42 µM·h
solubility kinetic at 0.5 h [1]: > 100 µg/mL
fold change (FC) [6]: 1 to 4

c1cc([C@H]2CC[C@]3(CC2)OOC2(O3)C3CC4CC(C3)CC2C4)ccc1OCCN1CCC1 (stereo partly drawn)
solubility kinetic at 0.5 h [1]: > 100 µg/mL

CC1(C)CC(O)(COc2ccc([C@H]3CC[C@]4(CC3)OOC3(O4)C4CC5CC(C4)CC3C5)cc2)CC(C)(C)N1 (stereo partly drawn)
concentration at 48 h [2]: 122 nM
Cmax [3]: 1000 nM
AUC(0-inf) [4]: 32.9 µM·h
solubility kinetic at 0.5 h [1]: > 100 µg/mL

c1cc([C@H]2CC[C@]3(CC2)OOC2(O3)C3CC4CC(C3)CC2C4)ccc1OCCN1CCNCC1 (stereo partly drawn)
concentration at 48 h [2]: 23.9 nM
Cmax [3]: 752 nM
AUC(0-inf) [4]: 16.8 µM·h
solubility kinetic at 0.5 h [1]: > 100 µg/mL

c1cc([C@H]2CC[C@]3(CC2)OOC2(O3)C3CC4CC(C3)CC2C4)ccc1OCCC1CCNCC1 (stereo partly drawn)
concentration at 48 h [2]: 192 nM
Cmax [3]: 1190 nM
AUC(0-inf) [4]: 34.1 µM·h
solubility kinetic at 0.5 h [1]: > 100 µg/mL

CC(C)(O)CNCCCOc1ccc([C@H]2CC[C@]3(CC2)OOC2(O3)C3CC4CC(C3)CC2C4)cc1 (stereo partly drawn)
concentration at 48 h [2]: 36 nM
Cmax [3]: 1210 nM
AUC(0-inf) [4]: 22.8 µM·h
concentration at 336 h [5]: > 1900 ng/mL
solubility kinetic at 0.5 h [1]: > 100 µg/mL

NC1CCN(S(=O)(=O)c2ccc([C@H]3CC[C@]4(CC3)OOC3(O4)C4CC5CC(C4)CC3C5)cc2)CC1 (stereo partly drawn)
solubility kinetic at 0.5 h [1]: 12.5 to 25 µg/mL (≈ 24.9 to 49.7 µM)

NCCCOc1ccc([C@H]2CC[C@]3(CC2)OOC2(O3)C3CC4CC(C3)CC2C4)cc1 (stereo partly drawn)
fold change (FC) [6]: 1 to 4

O=C(c1ccc([C@H]2CC[C@]3(CC2)OOC2(O3)C3CC4CC(C3)CC2C4)cc1)N1CCNCC1 (stereo partly drawn)
solubility kinetic at 0.5 h [1]: > 100 µg/mL

c1cc([C@H]2CC[C@]3(CC2)OOC2(O3)C3CC4CC(C3)CC2C4)ccc1OCC1CCNCC1 (stereo partly drawn)
concentration at 48 h [2]: 17.9 nM
Cmax [3]: 465 nM
AUC(0-inf) [4]: 8.9 µM·h
solubility kinetic at 0.5 h [1]: 12.5 to 25 µg/mL (≈ 27.6 to 55.1 µM)

— ChEMBL document CHEMBL4007393 (J Med Chem, 2017)
